Experiment [1] has as its system A-375. Put plainly: Induction of apoptosis in human A375 cells assessed as caspase 9 activation at 2 ug/mL incubated for 18 hrs by fluorometric assay. Type of experiment: functional, cell-based. Put shortly: (§1)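 Cells seeded at 1 × 10⁶ per 10 cm dish and treated with 2 µg/ml alone or with 8 Gy X-ray for 18 h total. RIPA lysates clarified by spinning at 12,000 rpm for 5 min; 80 µg protein given Ac-DEVD-AMC (caspase-3), Ac-IETD-AMC (caspase-8) or Ac-LEHD-AMC (caspase-9). Incubated 2 h at 37 °C in the dark; fluorescence at 380/440 nm.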

The subject of experiment [2] is A-375. Kind of experiment: Induction of ROS generation in human A375 cells at 2 ug/mL incubated for 6 hrs followed by irradiation with 8 Gy X-ray at 37 degC for 12 hrs by DCF and DHE dye based fluorescence assay. The experiment is classed as functional, cell-based. In short, it runs like this: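 A375 cells (4 × 10⁴/well) cultured 24 h, then treated 6 h at 8 or 16 µg/ml or at 2 or 4 µg/ml, and given 0 or 8 Gy X-ray. Loaded with H₂DCF or DHE for 30 min at 37 °C in the dark. Fluorescence read at 485/535 nm (DCF) or 480/610 nm (DHE); % of control.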

The subject of experiment [3] is A-375. Kind of experiment: Induction of cell morphological changes in human A375 cells pre-treated with 20 uM p38 inhibitor […] for 1 hr followed by 8 ug/mL compound exposure for 18 hrs. The experiment is classed as functional, cell-based.
In experiment [4] the test system is A-375. Kind of experiment: Cytotoxicity against human A375 cells pre-treated with 20 uM p38 inhibitor […] for 1 hr followed by 8 ug/mL compound exposure for 18 hrs by MTT assay. Type of experiment: functional, cell-based. In short, it runs like this: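 A375 cells pretreated 1 h with 20 µM SP600125 (JNK) or SB203580 (p38), then exposed to compound at 8 µg/ml for 18 h. Viability by MTT (formazan in DMSO, 570 nm), expressed as % of control.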

For experiment [5], the system named is A-375. Put plainly: Induction of ROS generation in human A375 cells at 2 ug/mL […] by DCF and DHE dye based fluorescence assay. The experiment is classed as functional, cell-based.
Experiment [6] deals with A-375. Put plainly: Cytotoxicity against human A375 cells incubated for 6 hrs followed by irradiation with 8 Gy X-ray at 37 degC for 12 hrs by MTT assay. Type of experiment: functional, cell-based. The conditions noted are these: A-375, light or radiation study. Put shortly:
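A375 cells (DMEM, 10% FBS, 37 °C, 5% CO2) seeded at 4 × 10⁴ cells/well and grown to 70–80% confluence. Treated with 0, 1, 2, 4, 8, 16 or 32 µg/ml for 6 h, then given 0 or 8 Gy X-ray (linear accelerator, 1.5 Gy/min), then 12 h more at 37 °C. MTT 4 h, formazan dissolved in DMSO, read at 570 nm; % of control; three repeats.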
On the technique in general: Formazan colour is commonly taken as a measure of viable cells.

Experiment [7] deals with A-375. Put plainly: Induction of apoptosis in human A375 cells assessed as caspase PARP cleavage at 2 ug/mL incubated for 18 hrs by Western blotting method. The experiment is classed as functional, cell-based. Put shortly: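 A375 cells treated with 2 µg/ml alone or with 8 Gy X-ray (6 h pretreatment, then 12 h; 18 h total). RIPA lysates (50 µg protein) run on SDS-PAGE and immunoblotted for caspases and PARP cleavage. Reprobed for β-actin as loading control.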
A general note: A western blot detects proteins with antibodies after separation by electrophoresis.

In experiment [8] the target is MAP kinase p38 (Homo sapiens) (UniProt O15264+Q15759+Q16539+P53778). Kind of experiment: Induction of p38 phosphorylation in human A375 cells at 4 ug/mL incubated for 6 hrs followed by irradiation with 8 Gy X-ray at 37 degC for 12 hrs by Western blotting method. Type of experiment: cell-based. Particulars: A-375. In short, it runs like this: (§2)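 A375 cells given […] for 6 h, then 0 or 8 Gy X-ray at 1.5 Gy/min and 12 h further culture. Lysis in ice-cold RIPA, pH 7.4, with protease and phosphatase inhibitors; protein by BCA. […] protein per lane on SDS-PAGE, transferred to nitrocellulose. Blocked in 5% milk/TBST. Primary 1:1000, 10 h, 4 °C; HRP secondary 1:2000, 1.5 h.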

In experiment [9] the test system is A-375. Kind of experiment: Increase in Bid cleavage in human A375 cells at 4 ug/mL incubated for 18 hrs by Western blotting method. The experiment is classed as functional, cell-based. Put shortly: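 A375 cells pretreated 6 h with compound at 4 µg/ml, given 0 or 8 Gy X-ray, then incubated 12 h more. Lysed in RIPA buffer, pH 7.4, with protease and phosphatase inhibitors; 50 µg protein run on SDS-PAGE and blotted to nitrocellulose. Blocked in 5% milk; primary antibodies 1:1000, 10 h at 4 °C; HRP secondary 1:2000.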

Experiment [10] deals with A-375. Put plainly: Induction of apoptosis in human A375 cells assessed as accumulation at subG1 phase at 4 ug/mL incubated for 6 hrs followed by irradiation with 8 Gy X-ray at 37 degC for 12 hrs by propidium iodide staining based flow cytometry (reference value: 2.3%). Type of experiment: functional. Put shortly:
(§3)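 A375 cells treated at 10 or 4 µg/ml for 6 h, given 0 or 8 Gy X-ray, then 12 h more. Trypsinized, washed in PBS, fixed overnight in ice-cold 75% ethanol at −20 °C. Stained with propidium iodide, 30 min at 37 °C in the dark; DNA content and sub-G1 population read by flow cytometry.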
(In flow cytometry, cells or beads pass a laser one at a time.)

Experiment [11] has as its system A-375. Kind of experiment: Reduction in Bcl-2 expression in human A375 cells at 4 ug/mL incubated for 6 hrs followed by irradiation with 8 Gy X-ray at 37 degC for 12 hrs by Western blotting method. Type of experiment: functional, cell-based. In short, it runs like this:
as §2

Experiment [12] relates to A-375. Put plainly: Induction of cell morphological changes in human A375 cells incubated for 6 hrs followed by irradiation with 8 Gy X-ray at 37 degC for 12 hrs by microscopy. Type of experiment: functional, cell-based.
Experiment [13] relates to A-375. Put plainly: Induction of apoptosis in human A375 cells assessed as caspase 8 activation at 2 ug/mL incubated for 6 hrs followed by irradiation with 8 Gy X-ray at 37 degC for 12 hrs by fluorometric assay. The experiment is classed as functional, cell-based. Put shortly: as §1
The subject of experiment [14] is A-375. Put plainly: Induction of apoptosis in human A375 cells assessed as caspase 3 activation at 2 ug/mL incubated for 18 hrs by fluorometric assay. Type of experiment: functional, cell-based. Put shortly: as §1
Experiment [15] concerns A-375. Put plainly: Induction of cell shrinkage in human A375 cells incubated for 6 hrs followed by irradiation with 8 Gy X-ray at 37 degC for 12 hrs by microscopy. Type of experiment: functional, cell-based. In short, it runs like this:
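A375 cells in DMEM with 10% FBS, 37 °C, 5% CO2. Pretreated with agent 6 h, then 0 or 8 Gy X-ray from a linear accelerator at 1.5 Gy/min, room temperature. Incubated a further 12 h; morphology imaged.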

The test system of experiment [16] is A-375. Kind of experiment: Induction of cell cycle arrest in human A375 cells assessed as accumulation at G2/M phase at 4 ug/mL incubated for 6 hrs followed by irradiation with 8 Gy X-ray at 37 degC for 12 hrs by propidium iodide staining based flow cytometry (reference value: 47.2%). The experiment is classed as functional. In short, it runs like this:
as §3

Experiment [17] has as its system A-375. Kind of experiment: Reduction in Trx expression in human A375 cells at 2 ug/mL after 18 hrs by Western blotting method. Type of experiment: functional, cell-based.
Experiment [18] has as its system A-375. Put plainly: Reduction in Bcl-2 expression in human A375 cells at 4 ug/mL incubated for 18 hrs by Western blotting method. The experiment is classed as functional, cell-based. In short, it runs like this: as §2
The species entered for experiment [19] is Homo sapiens. Kind of experiment: Binding affinity to PMB-AGUVGAGLIK TrxR model peptide (unknown origin) at peptide to compound molar ratio of 1:1 at 37 degC for 18 hrs by MALDI-TOF-MS/MS assay. In short, it runs like this:
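Pre-reduced TrxR model peptide PMB-Ala-Gly-Sec-Val-Gly-Ala-Gly-Leu-Ile-Lys incubated with compound at 1:1 molar ratio, 37 °C, 18 h; adducts examined by MALDI-TOF MS, looking for compound-derived mass shifts and fragment peaks.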

Converted amounts (≈) assume the structure as drawn. The source made the active and inactive calls. The calls are words filed in the database; no cut-off is given here.

For the molecule `COc1cc(-c2nc3cc(-c4ccc5n[se]nc5c4)ccc3[nH]2)cc(OC)c1OC`, the result in [1], in experiment [2], in experiment [5], in experiment [7], in experiment [8] and in experiment [9] was Active. Moreover, the outcome in experiment [11], in experiment [12], in experiment [13], in [14], in experiment [15] and in experiment [17] was Active. In addition, the result in [18] and in [19] was Active. The outcome in experiment [3] and in experiment [4] was inactive. The same molecule had an IC50 in experiment [6] of 2.2 µg/mL (≈ 4.73 µM). Also, the Activity in experiment [10] is 57.1%; in experiment [16], 22.1%.

In general, IC50 refers to the concentration at which inhibition is half-maximal. A high value points to lower potency.

For the origin of these results see ChEMBL document CHEMBL3352644, “Selenadiazole derivatives as potent thioredoxin reductase inhibitors that enhance the radiosensitivity of cancer cells” (Eur J Med Chem, 2014).
